CHRM1 antagonist – blocks human M1 muscarinic receptor; inhibition, % at 3 µM; CHO-K1 hM1, Fluo-8 calcium fluorescence, ACh EC80 antagonist; hit rate 1.3% among 360,000; AID 588852;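 active = percent inhibition above its own plate's cutoff, namely the mean of that plate's compound wells plus 3 SD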;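 also: peak over basal fluorescence ratio during 140 s after agonist addition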
TAAR1 antagonist – human TAAR1 antagonism; hit rate 1.5% among 360,000; CHO RD-HGA16 TAAR1, Fluo-8 calcium fluorescence, antagonist; inhibition, % at 3 µM; Q96RJ0;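 active = inhibition above a per-plate cutoff, the mean inhibition of test compounds on that plate plus 3 SD, cut at about 49% in these data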
Target sequence (Q96RJ0 whole entry, looked up): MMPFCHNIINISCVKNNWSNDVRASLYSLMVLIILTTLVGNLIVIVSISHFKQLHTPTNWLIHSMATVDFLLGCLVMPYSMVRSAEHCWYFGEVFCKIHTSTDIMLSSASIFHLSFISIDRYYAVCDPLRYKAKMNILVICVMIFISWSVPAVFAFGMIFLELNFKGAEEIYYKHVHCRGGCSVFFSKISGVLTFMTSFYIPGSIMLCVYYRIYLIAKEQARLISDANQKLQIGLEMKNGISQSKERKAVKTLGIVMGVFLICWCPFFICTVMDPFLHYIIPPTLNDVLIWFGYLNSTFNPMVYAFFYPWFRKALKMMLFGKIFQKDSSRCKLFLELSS
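Test system – hTAAR1-expressing CHO RD-HGA16 cells, Gα16-coupled · Reagent – β-PEA at EC80 concentration, post-compound challenge · Compound dosing – 3 µM, single point · Timing – 140 s kinetic read after compound, 140 s after agonist · Detection – Fluo-8 intracellular calcium dye fluorescence, real-time kinetic reads · Control set – DMSO and EC80 PEA controls · Repeats – n of 1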
TAAR1 agonist – agonists of human TAAR1. AID 624467. hit rate 0.99% among 360,000. Q96RJ0. CHO RD-HGA16 TAAR1, Fluo-8 calcium fluorescence; vehicle wells 0%, saturating PEA agonist 100%. activation, % at 3 µM;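 active = activation above the mean activation of all test compounds in the run plus 3 SD, cut at about 38% in these data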
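System: CHO-derived RD-HGA16 cells with stable Gα16 and human TAAR1. Times: 17-24 h plating, Fluo-8 75 min 37 °C, 30 min RT. Measured by: calcium-sensitive Fluo-8 signal, excitation 470-495, emission 515-575 nm. Read-out basis: % activation relative to PEA EC100 response. Control set: DMSO and PEA EC100. Repeats: no replicates (n 1).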
M1 ag – activates human CHRM1 receptor; P11229; CHO-K1 hM1, Fluo-8 calcium fluorescence, agonist mode; 0% DMSO, 100% acetylcholine EC100; activation, % at 3 µM; hit rate 0.33% among 360,000; AID 588814;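 active = activation above the run's mean compound activation plus 3 SD, cut at about 16% in these data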;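 also: peak over basal fluorescence ratio within a 140 s kinetic read after compound addition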
M1 PAM – positive allosteric modulators of human M1 muscarinic receptor. activation, % at 3 µM. P11229. CHO-K1 hM1, Fluo-8 calcium fluorescence, ACh EC20; 0% = ACh EC20, 100% = maximal ACh. hit rate 0.088% among 360,000. AID 588819; in the data active = activation above about 19%, passing the limit was not always enough
TAAR1 ag conf – human TAAR1 agonism, confirmed | shares compounds with TAAR1 agonist | hit rate 82% among 2,400 | activation, % at 3 µM | CHO RD-HGA16 TAAR1, Fluo-8 calcium fluorescence; scaled: DMSO 0%, maximal phenethylamine 100% | AID 651783;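 active = activation above a cutoff set at the run's mean compound activation plus 3 SD, cut at about 39% in these data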
Ga16 ag counter – counter-screen for TAAR1 agonists: nonselective agonists in parental cells | shares compounds with TAAR1 agonist | CHO-Ga16 parental, Fluo-8 calcium fluorescence; normalized to maximal ATP response, DMSO zero | activation, % at 3 µM | hit rate 50% among 2,400 | AID 651787;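 active = activation above the run cutoff, the mean activation over all tested wells plus 3 SD, cut at about 12% in these data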
TAAR1 desens – human TAAR1 agonist that also desensitizes the receptor. shares compounds with TAAR1 agonist. CHO RD-HGA16 hTAAR1, Fluo-8 calcium, beta-PEA response inhibition. inhibition, % at 3 µM. hit rate 46% among 2,400. AID 651951;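 active = inhibition above the run cutoff, the mean inhibition of all test compounds plus 3 SD, cut at about 49% in these data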;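 also: beta-PEA stimulus applied at its EC80; loss of beta-PEA calcium signal after compound pretreatment read as receptor desensitization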
Ga16 nonsel ant – counter-screen for TAAR1 agonists: nonselective Ga16 antagonists; shares compounds with TAAR1 agonist; CHO-Ga16 ATP-induced calcium, Fluo-8 fluorescence; inhibition, % at 3 µM; hit rate 39% among 2,400; AID 651952;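 active = inhibition above the plate's mean compound inhibition plus 3 SD, computed per plate, cut at about 22% in these data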
Large screens that a line does not name were inactive (follow-up assays come after a bar, where shown). Only some compounds are listed: those with a hit (about 3.4% of all), similar ones and a draw of the others.

O=C(NCCc1ccccc1)C1CCN(C(=O)c2ccc([N+](=O)[O-])cc2)CC1	none (no result: TAAR1 antagonist, TAAR1 agonist) | Ga16 ag counter inactive | Ga16 nonsel ant inactive
Cn1nc(C(=O)OCc2ccccc2F)c2ccccc2c1=O	TAAR1 antagonist 94, TAAR1 agonist 432 | TAAR1 ag conf inactive | Ga16 ag counter inactive | TAAR1 desens inactive | Ga16 nonsel ant 28
Cc1csc(-c2cc(C(=O)NCc3ccc(F)cc3)n[nH]2)c1	none
O=C(Nc1ccccc1NC(=O)c1ccco1)c1ccccc1	none
Cc1ccccc1-c1nc(CS(=O)(=O)CC(=O)NCCc2ccccc2)c(C)o1	TAAR1 agonist 72 | TAAR1 ag conf 76 | Ga16 ag counter inactive | TAAR1 desens 63 | Ga16 nonsel ant inactive
CN(CC(=O)Nc1cccc(F)c1)C(=O)c1cn(-c2ccccc2)nc1-c1ccc(Cl)cc1	none
Cc1cccc(NC(=O)C(=O)NCc2ccc3c(c2)OCO3)c1C	TAAR1 agonist 56 | TAAR1 ag conf inactive | Ga16 ag counter inactive | TAAR1 desens inactive | Ga16 nonsel ant inactive
COc1ccc(-c2ccc(CN3C(CC(C)C)C(=O)N(Cc4cn(CC5CCCCC5)nn4)CCS3(=O)=O)cc2)cc1OC (stereo unspecified)	none
CCOC(=O)C1CCN(c2c(NCCC(C)C)c(=O)c2=O)CC1	none
O=c1ccnc(NCCc2ccccc2)[nH]1	none (no result: TAAR1 antagonist, TAAR1 agonist) | Ga16 ag counter inactive | Ga16 nonsel ant inactive
CCCc1ccc(-c2cc(C(=O)N3CCN(c4ccccn4)CC3)c3ccccc3n2)cc1	none
Cc1csc(NC(=O)c2c(-c3ccccc3)noc2C)n1	none
CN(C)C(=O)c1ccc(NC(=O)COC(=O)C2(c3ccccc3)CCCC2)cc1	none
CC(=O)c1c(COC(=O)c2ccncc2)nc2ccccc2[n+]1[O-]	none
O=C(CCN1CCOCC1)c1ccc2c(c1)OCCO2	none
O=C(NC(=S)NNC(=O)c1ccco1)c1ccc(Br)cc1	TAAR1 agonist 94, M1 ag 25 | TAAR1 ag conf 92 | Ga16 ag counter 72 | TAAR1 desens inactive | Ga16 nonsel ant 32
COC(=O)C[C@H]1C=C[C@H](NC(=O)C2CCOCC2)[C@@H](CO)O1	none (no result: CHRM1 antagonist, M1 ag, M1 PAM)
Cc1cc(N2CCCC2)c(F)cc1/C=C\[N+](=O)[O-]	TAAR1 antagonist 81, TAAR1 agonist 193, M1 ag 28 | TAAR1 ag conf 61 | Ga16 ag counter 68 | TAAR1 desens 60 | Ga16 nonsel ant 70
COC(=O)C1CCN(C(=O)C2CC(=O)N(c3ccc(C)c(Cl)c3)C2)CC1 (stereo unspecified)	none
Cc1c(N=c2scc(-c3ccccc3)n2CCO)c(=O)n(-c2ccccc2)n1C	none
COC(=O)[C@]12C[C@H](CC(=O)NCc3cccs3)C(=O)N(CCc3ccc(OC)c(OC)c3)C1=C[C@H](C(C)(C)C)O[C@@H]2C	none (no result: CHRM1 antagonist, M1 ag, M1 PAM)
COc1ccc(CNCCC(c2ccc(OC)cc2)c2ccccc2OC)cc1 (stereo unspecified)	none
COc1ccc(S(=O)(=O)NCc2ccco2)cc1N(C)S(=O)(=O)c1ccccc1	none
O=C(O)C1C2CCC(C2)C1C(=O)NCCC1=CCCCC1 (stereo unspecified)	TAAR1 antagonist 85, TAAR1 agonist 80 | TAAR1 ag conf 94 | Ga16 ag counter inactive | TAAR1 desens 77 | Ga16 nonsel ant inactive
